The target in experiment [1] is Vascular endothelial growth factor receptor 2 (Homo sapiens) (UniProt P35968). Briefly: Inhibition of recombinant human KDR (790 to end residues) assessed as residual activity at 1 uM using myelin basic protein as substrate incubated for 40 mins by [gamma-33P]-ATP scintillation counting based radiometry assay relative to control.
Experiment [2] concerns the target T1, Serine/threonine-protein kinase TNNI3K (Homo sapiens) (UniProt Q59H18).
T1 sequence (whole entry): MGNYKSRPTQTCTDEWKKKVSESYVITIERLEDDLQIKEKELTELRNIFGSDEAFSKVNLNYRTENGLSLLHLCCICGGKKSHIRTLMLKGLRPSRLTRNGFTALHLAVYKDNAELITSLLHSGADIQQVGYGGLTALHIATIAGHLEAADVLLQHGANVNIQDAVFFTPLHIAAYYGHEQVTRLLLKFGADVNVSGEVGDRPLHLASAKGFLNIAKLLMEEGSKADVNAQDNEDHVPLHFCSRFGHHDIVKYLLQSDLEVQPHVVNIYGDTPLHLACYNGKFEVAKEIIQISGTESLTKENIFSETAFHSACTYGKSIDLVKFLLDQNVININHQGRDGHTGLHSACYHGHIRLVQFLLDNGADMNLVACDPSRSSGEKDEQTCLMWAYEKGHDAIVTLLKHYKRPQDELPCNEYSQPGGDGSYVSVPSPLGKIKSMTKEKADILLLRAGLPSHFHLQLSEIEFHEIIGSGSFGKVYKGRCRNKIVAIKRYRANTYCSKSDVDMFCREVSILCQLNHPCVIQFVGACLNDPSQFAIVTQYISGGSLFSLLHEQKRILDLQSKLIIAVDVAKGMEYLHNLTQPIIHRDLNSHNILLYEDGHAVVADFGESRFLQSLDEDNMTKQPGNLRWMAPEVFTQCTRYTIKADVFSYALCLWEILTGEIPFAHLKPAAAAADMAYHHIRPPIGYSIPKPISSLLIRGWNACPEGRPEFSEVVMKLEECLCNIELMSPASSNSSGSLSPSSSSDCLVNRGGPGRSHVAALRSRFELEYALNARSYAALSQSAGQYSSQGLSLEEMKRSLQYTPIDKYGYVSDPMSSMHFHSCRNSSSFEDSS
Description: Inhibition of TNNI3K (unknown origin) assessed as residual activity at 1 uM using biotinylated CTnI as substrate by HTRF analysis relative to control. The gist of the method:
(§1)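 TNNI3K was assayed by HTRF using a GST-tagged TNNI3K kinase domain and a biotinylated cardiac troponin I substrate peptide, followed by the two HTRF detection reagents. Compounds were screened at 1.0 µM, then IC50s were determined.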
(In general: In TR-FRET formats the signal depends on donor and acceptor labels being close together.)

Experiment [3] deals with Receptor tyrosine-protein kinase erbB-2 (Homo sapiens) (UniProt P04626). Briefly: Inhibition of recombinant human HER2 (676 to end residues) assessed as residual activity at 1 uM using poly(Glu, Tyr) 4:1 as substrate incubated for 40 mins by [gamma-33P]-ATP scintillation counting based radiometry assay relative to control.
Chain of Receptor tyrosine-protein kinase erbB-2 (Homo sapiens) (P04626 whole entry): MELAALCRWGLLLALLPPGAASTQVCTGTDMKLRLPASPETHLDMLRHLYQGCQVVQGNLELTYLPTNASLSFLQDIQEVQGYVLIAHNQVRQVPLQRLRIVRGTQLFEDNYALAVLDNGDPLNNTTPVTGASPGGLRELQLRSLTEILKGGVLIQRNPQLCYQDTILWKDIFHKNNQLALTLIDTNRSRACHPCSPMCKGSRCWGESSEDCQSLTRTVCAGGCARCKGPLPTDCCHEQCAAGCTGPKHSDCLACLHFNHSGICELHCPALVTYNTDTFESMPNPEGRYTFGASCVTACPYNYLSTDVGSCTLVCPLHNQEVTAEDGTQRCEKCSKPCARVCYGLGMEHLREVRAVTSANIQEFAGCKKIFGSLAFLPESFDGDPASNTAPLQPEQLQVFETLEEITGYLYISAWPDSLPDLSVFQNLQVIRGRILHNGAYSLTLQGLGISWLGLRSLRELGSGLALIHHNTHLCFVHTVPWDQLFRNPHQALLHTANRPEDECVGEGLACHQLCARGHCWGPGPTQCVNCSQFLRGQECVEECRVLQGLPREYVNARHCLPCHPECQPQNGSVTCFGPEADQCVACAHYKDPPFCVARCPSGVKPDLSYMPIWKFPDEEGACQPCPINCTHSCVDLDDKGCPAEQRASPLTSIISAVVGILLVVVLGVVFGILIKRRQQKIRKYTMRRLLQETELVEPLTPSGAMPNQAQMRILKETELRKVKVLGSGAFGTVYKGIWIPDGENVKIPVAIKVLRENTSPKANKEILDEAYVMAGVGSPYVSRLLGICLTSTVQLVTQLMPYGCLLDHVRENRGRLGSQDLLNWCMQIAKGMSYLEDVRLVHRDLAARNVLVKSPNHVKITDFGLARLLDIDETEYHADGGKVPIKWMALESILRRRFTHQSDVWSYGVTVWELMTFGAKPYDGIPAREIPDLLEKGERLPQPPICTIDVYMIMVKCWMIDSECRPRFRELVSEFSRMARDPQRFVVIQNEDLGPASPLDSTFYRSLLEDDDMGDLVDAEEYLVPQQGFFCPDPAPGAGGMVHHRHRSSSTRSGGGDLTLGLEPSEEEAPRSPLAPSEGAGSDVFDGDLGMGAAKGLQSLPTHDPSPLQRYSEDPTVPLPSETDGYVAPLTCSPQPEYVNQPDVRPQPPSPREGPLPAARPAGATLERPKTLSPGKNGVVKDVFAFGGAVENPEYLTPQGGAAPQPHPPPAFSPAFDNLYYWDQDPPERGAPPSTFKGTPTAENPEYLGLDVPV
Experiment [4] has as its target Vascular endothelial growth factor receptor 1 (Homo sapiens) (UniProt P17948). Description: Inhibition of recombinant human FLT1 (783 to end residues) assessed as residual activity at 1 uM using KKKSPGEYVNIEFG as substrate incubated for 40 mins by [gamma-33P]-ATP scintillation counting based radiometry assay relative to control.
In experiment [5] the target is Epidermal growth factor receptor (Homo sapiens) (UniProt P00533). Description: Inhibition of recombinant human EGFR (696 to end residues) assessed as residual activity at 1 uM using poly(Glu, Tyr) 4:1 as substrate incubated for 40 mins by [gamma-33P]-ATP scintillation counting based radiometry assay relative to control.
The test system of experiment [6] is H9c2. Description: Cytoprotective activity against OGD-induced cell death in rat H9c2 cells assessed as cell viability at 10 uM incubated for 24 hrs by MTT assay (reference value: 42.08 to 49.11 %). Type of experiment: functional. The following applies: read-out: Activity. (Tetrazolium dyes change colour on reduction, which living cells bring about.)
Experiment [7] deals with H9c2. Description: Cytoprotective activity against OGD-induced cell death in rat H9c2 cells assessed as cell viability at 1 uM incubated for 24 hrs by MTT assay (reference value: 42.08 to 49.11 %). Type of experiment: functional. Conditions: read-out: Activity.
The target of experiment [8] is T2, Serine/threonine-protein kinase TNNI3K (Homo sapiens, UniProt Q59H18).
T2 sequence (Q59H18 whole entry): T1 sequence (whole entry)
Briefly: Inhibition of TNNI3K (unknown origin) using biotinylated CTnI as substrate by HTRF analysis. The gist of the method: as §1

Chain of Vascular endothelial growth factor receptor 1 (Homo sapiens) (P17948 whole entry): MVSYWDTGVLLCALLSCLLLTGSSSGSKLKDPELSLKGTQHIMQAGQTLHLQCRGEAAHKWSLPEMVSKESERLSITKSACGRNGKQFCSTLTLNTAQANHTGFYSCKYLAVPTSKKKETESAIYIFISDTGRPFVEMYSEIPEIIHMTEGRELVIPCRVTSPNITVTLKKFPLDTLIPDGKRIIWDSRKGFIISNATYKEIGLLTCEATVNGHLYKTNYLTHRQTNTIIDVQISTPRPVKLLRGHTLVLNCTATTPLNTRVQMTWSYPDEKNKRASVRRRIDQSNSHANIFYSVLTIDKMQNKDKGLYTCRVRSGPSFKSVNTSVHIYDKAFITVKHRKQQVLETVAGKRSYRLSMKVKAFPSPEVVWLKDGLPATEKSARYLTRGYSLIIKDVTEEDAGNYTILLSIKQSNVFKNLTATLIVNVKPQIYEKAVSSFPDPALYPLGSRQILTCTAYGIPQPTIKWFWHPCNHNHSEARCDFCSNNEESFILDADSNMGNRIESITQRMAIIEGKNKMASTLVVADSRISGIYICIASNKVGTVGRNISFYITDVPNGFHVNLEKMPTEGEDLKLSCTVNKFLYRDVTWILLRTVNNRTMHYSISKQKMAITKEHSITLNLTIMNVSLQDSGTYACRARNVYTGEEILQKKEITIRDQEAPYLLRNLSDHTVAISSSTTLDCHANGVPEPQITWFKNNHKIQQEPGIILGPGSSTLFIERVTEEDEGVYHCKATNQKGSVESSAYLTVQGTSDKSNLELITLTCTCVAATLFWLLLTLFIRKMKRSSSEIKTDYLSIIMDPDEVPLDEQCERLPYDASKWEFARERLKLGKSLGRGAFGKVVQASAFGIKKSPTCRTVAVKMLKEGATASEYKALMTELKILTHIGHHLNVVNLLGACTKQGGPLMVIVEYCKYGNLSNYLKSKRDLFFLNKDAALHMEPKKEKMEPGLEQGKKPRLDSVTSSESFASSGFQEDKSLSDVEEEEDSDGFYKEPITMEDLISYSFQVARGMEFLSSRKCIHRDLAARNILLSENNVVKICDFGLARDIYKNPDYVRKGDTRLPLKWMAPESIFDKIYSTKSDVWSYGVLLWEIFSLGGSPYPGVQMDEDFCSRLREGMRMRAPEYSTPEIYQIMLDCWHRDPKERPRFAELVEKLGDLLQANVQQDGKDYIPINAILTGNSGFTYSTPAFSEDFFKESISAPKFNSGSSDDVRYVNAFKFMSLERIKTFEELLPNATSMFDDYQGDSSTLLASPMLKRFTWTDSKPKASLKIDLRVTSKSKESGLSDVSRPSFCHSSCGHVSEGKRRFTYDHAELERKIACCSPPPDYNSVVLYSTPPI
Chain of Vascular endothelial growth factor receptor 2 (Homo sapiens) (P35968 whole entry): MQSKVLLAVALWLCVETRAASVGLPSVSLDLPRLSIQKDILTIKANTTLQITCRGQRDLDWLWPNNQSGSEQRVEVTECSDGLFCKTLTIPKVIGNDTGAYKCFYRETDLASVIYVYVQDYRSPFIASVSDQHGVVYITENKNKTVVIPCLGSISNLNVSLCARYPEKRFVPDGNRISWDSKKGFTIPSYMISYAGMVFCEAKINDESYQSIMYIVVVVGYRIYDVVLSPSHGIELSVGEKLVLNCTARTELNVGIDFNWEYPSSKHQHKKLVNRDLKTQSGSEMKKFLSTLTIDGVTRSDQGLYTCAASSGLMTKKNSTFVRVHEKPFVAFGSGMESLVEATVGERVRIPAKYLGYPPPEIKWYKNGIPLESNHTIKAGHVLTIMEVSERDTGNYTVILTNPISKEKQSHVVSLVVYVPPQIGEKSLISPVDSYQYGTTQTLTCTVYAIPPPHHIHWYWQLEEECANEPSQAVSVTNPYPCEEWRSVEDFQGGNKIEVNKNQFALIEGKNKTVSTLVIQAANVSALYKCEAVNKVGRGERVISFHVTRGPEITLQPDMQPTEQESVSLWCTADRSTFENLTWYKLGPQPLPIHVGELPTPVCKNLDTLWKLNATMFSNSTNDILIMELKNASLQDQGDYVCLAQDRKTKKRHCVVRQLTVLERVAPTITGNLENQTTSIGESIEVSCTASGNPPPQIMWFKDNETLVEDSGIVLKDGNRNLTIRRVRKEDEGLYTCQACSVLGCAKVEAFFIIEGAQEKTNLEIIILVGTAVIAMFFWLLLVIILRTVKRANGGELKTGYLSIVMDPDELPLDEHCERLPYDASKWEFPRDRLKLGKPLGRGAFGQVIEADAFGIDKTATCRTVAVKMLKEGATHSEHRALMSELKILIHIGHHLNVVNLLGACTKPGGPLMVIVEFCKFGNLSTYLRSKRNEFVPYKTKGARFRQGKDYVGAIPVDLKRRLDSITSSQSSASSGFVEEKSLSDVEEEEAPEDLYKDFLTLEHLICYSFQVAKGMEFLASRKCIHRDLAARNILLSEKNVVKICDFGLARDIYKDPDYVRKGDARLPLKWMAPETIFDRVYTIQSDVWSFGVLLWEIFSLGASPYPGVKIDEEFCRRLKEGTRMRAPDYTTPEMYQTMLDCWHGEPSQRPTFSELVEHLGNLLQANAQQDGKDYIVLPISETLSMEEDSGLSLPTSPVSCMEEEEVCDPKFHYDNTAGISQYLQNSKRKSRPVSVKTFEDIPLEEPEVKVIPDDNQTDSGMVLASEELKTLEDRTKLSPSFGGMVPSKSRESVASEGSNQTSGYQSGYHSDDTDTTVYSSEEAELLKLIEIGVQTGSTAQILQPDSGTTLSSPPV

On to `CN(C)c1ccc(Nc2ncnc3sc4c(c23)CCNC4)cc1NC(=O)c1ccccn1`, for which the Activity turned out to be 95% in experiment [1]; 42% in experiment [2]; 98% in experiment [3]; 96% in experiment [4]; 103% in experiment [5].
In the case of `CCC(=O)Nc1cc(Nc2ncnc3sc4c(c23)CCN(C)C4)ccc1N(C)C`, the Activity came to 82% in experiment [1]; 49% in experiment [2]; 109% in experiment [3]; 95% in experiment [4]; 99% in experiment [5].
The term IC50 denotes the concentration needed to halve the response being measured. As for `CN1CCN(CCCN2CCc3c(sc4ncnc(Nc5ccc(N(C)C)c(NC(=O)c6ccco6)c5)c34)C2)CC1`, the Activity in experiment [1] turned out to be 88%; in experiment [2], 33%; in experiment [3], 107%; in experiment [4], 100%; in experiment [5], 90%. In experiment [6], the viability at 10 µM was determined as 79.9%. Also, the viability at 1 µM in experiment [7] came out at 61.1%. In experiment [8], this compound had an IC50 of 640 nM.
For `CN(C)c1ccc(Nc2ncnc3sc4c(c23)CCN(C(=O)c2cnccn2)C4)cc1NC(=O)c1ccco1`, the Activity in experiment [1] amounted to 90%; in experiment [2], 43%; in experiment [3], 96%; in experiment [4] it was 98%; in experiment [5], 89%.
The corresponding values for `CN(C)c1ccc(Nc2ncnc3sc4c(c23)CCN(C(=O)c2ncccn2)C4)cc1NC(=O)c1cccs1` are 86%, 49%, 112%, 104% and 92%.
The corresponding values for `CN(C)c1ccc(Nc2ncnc3sc4c(c23)CCN(C(=O)c2ccccn2)C4)cc1NC(=O)c1cccs1` are 73%, 40%, 99%, 87% and 99%.
The corresponding values for `CN(C)c1ccc(Nc2ncnc3sc4c(c23)CCN(C(=O)c2ncccn2)C4)cc1NC(=O)c1ccco1` are 81%, 54%, 98%, 101% and 82%.
Consider `CN(C)c1ccc(Nc2ncnc3sc4c(c23)CCN(C(=O)c2cccnc2)C4)cc1NC(=O)c1cccs1`, for which the Activity in experiment [1] was 69%; in experiment [2], 45%; in experiment [3], 93%; in experiment [4], 81%; in experiment [5], 94%.
As for `Cc1ccc(C(=O)Nc2cc(Nc3ncnc4sc5c(c34)CCN(C)C5)ccc2N(C)C)cc1`, the Activity in experiment [1] was 83%; in experiment [2], 71%; in experiment [3] it was 92%; in experiment [4] it was 97%; in experiment [5], 108%.
The corresponding values for `CCC(=O)Nc1cc(Nc2ncnc3sc4c(c23)CCN(C(=O)c2ccc(C(F)(F)F)cc2)C4)ccc1N(C)C` are 95%, 41%, 103%, 109% and 107%.
The corresponding values for `CCC(=O)Nc1cc(Nc2ncnc3sc4c(c23)CCN(CC)C4)ccc1N(C)C` are 80%, 53%, 90%, 109% and 93%.
With `CCC(=O)Nc1cc(Nc2ncnc3sc4c(c23)CCN(c2ncccn2)C4)ccc1N(C)C`, the Activity turned out to be 80% in experiment [1]; 59% in experiment [2]; 99% in experiment [3]; 106% in experiment [4]; 102% in experiment [5].
As to `CN(C)c1ccc(Nc2ncnc3sc4c(c23)CCNC4)cc1NC(=O)c1cccc2ccccc12`, the Activity in experiment [1] is 88%; in experiment [2], 71%; in experiment [3], 90%; in experiment [4], 105%; in experiment [5], 110%.
The corresponding values for `CN(C)c1ccc(Nc2ncnc3sc4c(c23)CCN(C(=O)c2ccncc2)C4)cc1NC(=O)c1cccs1` are 82%, 36%, 110%, 85% and 85%.
The corresponding values for `CN1CCc2c(sc3ncnc(Nc4ccc(N(C)C)c(NC(=O)c5cccnc5)c4)c23)C1` are 94%, 47%, 93%, 103% and 105%.
For `CCC(=O)Nc1cc(Nc2ncnc3sc4c(c23)CCNC4)ccc1N(C)C`, in that order: 92%, 46%, 102%, 107% and 97%.
As to `CN(C)c1ccc(Nc2ncnc3sc4c(c23)CCN(C(=O)c2cnccn2)C4)cc1NC(=O)c1cccs1`, the Activity stood at 80% in experiment [1]; 44% in experiment [2]; 113% in experiment [3]; 98% in experiment [4]; 80% in experiment [5].
As for `CN1CCc2c(sc3ncnc(Nc4ccc(N(C)C)c(NC(=O)c5cccc6ccccc56)c4)c23)C1`, the Activity was 87% in experiment [1]; 77% in experiment [2]; 96% in experiment [3]; 101% in experiment [4]; 98% in experiment [5].
For `CN(C)c1ccc(Nc2ncnc3sc4c(c23)CCNC4)cc1NC(=O)c1cccnc1`, in that order: 90%, 45%, 107%, 104% and 108%.
The corresponding values for `CN1CCc2c(sc3ncnc(Nc4ccc(N(C)C)c(NC(=O)c5ccncc5)c4)c23)C1` are 84%, 46%, 97%, 105% and 105%.
For `CN(C)c1ccc(Nc2ncnc3sc4c(c23)CCN(C(=O)c2cccnc2)C4)cc1NC(=O)c1ccco1`, in that order: 93%, 41%, 101%, 89% and 110%.
In the case of `CN1CCc2c(sc3ncnc(Nc4ccc(N(C)C)c(NC(=O)c5ccccn5)c4)c23)C1`, the Activity in experiment [1] came to 89%; in experiment [2], 55%; in experiment [3], 103%; in experiment [4], 94%; in experiment [5], 100%.
Turning to `CN1CCc2c(sc3ncnc(Nc4ccc(N(C)C)c(NC(=O)c5cccs5)c4)c23)C1`, the Activity in experiment [1] worked out at 89%; in experiment [2], 40%; in experiment [3], 103%; in experiment [4], 108%; in experiment [5] it was 104%.
For `CCC(=O)Nc1cc(Nc2ncnc3sc4c(c23)CCN(Cc2ccccc2)C4)ccc1N(C)C`, in that order: 85%, 48%, 94%, 106% and 91%.
For the compound `Cc1ccc(C(=O)Nc2cc(Nc3ncnc4sc5c(c34)CCNC5)ccc2N(C)C)cc1`, the Activity in experiment [1] is 95%; in experiment [2], 78%; in experiment [3] it was 92%; in experiment [4] it was 96%; in experiment [5], 108%.

The record behind these values is ChEMBL document CHEMBL4765301, “Discovery of novel TNNI3K inhibitor suppresses pyroptosis and apoptosis in murine myocardial infarction injury” (Eur J Med Chem, 2020).
